Laboratory results reported in ChEMBL document CHEMBL1909615, “Design, synthesis and antibacterial activity of fluoroquinolones containing bulky arenesulfonyl fragment: 2D-QSAR and docking study” (2011).
Values after ≈ are worked out from the molar mass of the structure shown.

Key:
Format in all cases: functional
[1] = tested on: Bacillus subtilis; assay: Antibacterial activity against Bacillus subtilis ATCC 10400 after 18 hrs by EUCAST broth dilution method; conditions: for MIC: Bacillus subtilis, ATCC 10400, 18 h
[2] = tested on: Staphylococcus aureus; assay: Antibacterial activity against Staphylococcus aureus ATCC 29213 after 18 hrs by EUCAST broth dilution method; conditions: for MIC: Staphylococcus aureus, ATCC 29213, 18 h
Method in brief: (§1)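 Broth microdilution in Mueller-Hinton broth per CLSI. Compounds dissolved in DMSO at 5120 µg/mL, diluted tenfold in MHB to 512 µg/mL, then twofold serially across 12 wells down to 0.25 µg/mL. Strains grown in tryptone soy broth; 5 µL inoculum (10^4-10^5 CFU/mL) added per well. Incubated 35 °C, 18 h. MIC read manually as the lowest concentration preventing visible growth.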

[3] = tested on: Escherichia coli; assay: Antibacterial activity against Escherichia coli ATCC 25922 after 18 hrs by EUCAST broth dilution method; conditions: ATCC 25922, 18 h; method in brief: as §1
[4] = tested on: Pseudomonas aeruginosa; assay: Antibacterial activity against Pseudomonas aeruginosa ATCC 27853 after 18 hrs by EUCAST broth dilution method; conditions: for MIC: Pseudomonas aeruginosa, ATCC 27853, 18 h; method in brief: as §1

Row | Structure (SMILES) | log(1/MIC), MIC in mM [1] | MIC [1] | log(1/MIC), MIC in mM [2] | MIC [2] | MIC [3] | log(1/MIC), MIC in mM [4] | MIC [4]
1 | O=C(O)c1cn(C2CC2)c2cc(N3CCN(S(=O)(=O)c4c(Cl)cc(Cl)cc4Cl)CC3)c(F)cc2c1=O | 3.36 | 0.435 µM (≈ 0.25 µg/mL) | 2.76 | 1.74 µM (≈ 1 µg/mL) | 111 µM (≈ 63.8 µg/mL) | 0.95 | 111 µM (≈ 63.8 µg/mL)
2 | CCn1cc(C(=O)O)c(=O)c2cc(F)c(N3CCN(S(=O)(=O)c4ccc5ccccc5c4)CC3)cc21 | 3.01 | 0.981 µM (≈ 0.5 µg/mL) | 2.71 | 1.96 µM (≈ 0.999 µg/mL) | 251 µM (≈ 128 µg/mL) | 0.9 | 126 µM (≈ 64.2 µg/mL)
3 | CCn1cc(C(=O)O)c(=O)c2cc(F)c(N3CCN(S(=O)(=O)c4cccc5ccccc45)CC3)cc21 | 3.01 | 0.981 µM (≈ 0.5 µg/mL) | 2.71 | 1.96 µM (≈ 0.999 µg/mL) | 251 µM (≈ 128 µg/mL) | 0.6 | 251 µM (≈ 128 µg/mL)
4 | Cc1cc(C)c(S(=O)(=O)N2CCN(c3cc4c(cc3F)c(=O)c(C(=O)O)cn4C3CC3)CC2)c(C)c1 | 1.51 | 31 µM (≈ 15.9 µg/mL) | 1.21 | 62 µM (≈ 31.8 µg/mL) | 62 µM (≈ 31.8 µg/mL) | 0.9 | 125 µM (≈ 64.2 µg/mL)
5 | O=C(O)c1cn(C2CC2)c2cc(N3CCN(S(=O)(=O)c4ccc(Cl)cc4Cl)CC3)c(F)cc2c1=O | 3.33 | ≤ 0.463 µM | 3.33 | ≤ 0.463 µM | ≤ 0.463 µM | 2.73 | 1.85 µM (≈ 1 µg/mL)
6 | O=C(O)c1cn(C2CC2)c2cc(N3CCNCC3)c(F)cc2c1=O [CIPROFLOXACIN] | 3.12 | ≤ 0.758 µM | 3.12 | ≤ 0.758 µM | ≤ 0.758 µM | 3.12 | 0.758 µM (≈ 0.251 µg/mL)
7 | COc1ccc(S(=O)(=O)N2CCN(c3cc4c(cc3F)c(=O)c(C(=O)O)cn4C3CC3)CC2)c(OC)c1 | 3.33 | ≤ 0.47 µM | 3.33 | ≤ 0.47 µM | ≤ 0.47 µM | 3.33 | 0.47 µM (≈ 0.25 µg/mL)
8 | O=C(O)c1cn(C2CC2)c2cc(N3CCN(S(=O)(=O)c4ccc(F)cc4F)CC3)c(F)cc2c1=O | 3.31 | 0.493 µM (≈ 0.25 µg/mL) | 2.41 | 3.94 µM (≈ 2 µg/mL) | 7.88 µM (≈ 4 µg/mL) | 1.2 | 63 µM (≈ 32 µg/mL)
9 | COc1ccc(S(=O)(=O)N2CCN(c3cc4c(cc3F)c(=O)c(C(=O)O)cn4C3CC3)CC2)cc1OC | 3.33 | 0.47 µM (≈ 0.25 µg/mL) | 3.33 | ≤ 0.47 µM | ≤ 0.47 µM | 2.42 | 3.76 µM (≈ 2 µg/mL)
10 | O=C(O)c1cn(C2CC2)c2cc(N3CCN(S(=O)(=O)c4ccc(Cl)c(Cl)c4)CC3)c(F)cc2c1=O | 3.33 | ≤ 0.463 µM | 3.33 | ≤ 0.463 µM | ≤ 0.463 µM | 2.73 | 1.85 µM (≈ 1 µg/mL)
11 | O=C(O)c1cn(C2CC2)c2cc(N3CCN(S(=O)(=O)c4ccc5ccccc5c4)CC3)c(F)cc2c1=O | 2.72 | 1.92 µM (≈ 1 µg/mL) | 2.72 | 1.92 µM (≈ 1 µg/mL) | 123 µM (≈ 64.2 µg/mL) | 0.61 | 245 µM (≈ 128 µg/mL)
12 | Cc1c(C)c(C)c(S(=O)(=O)N2CCN(c3cc4c(cc3F)c(=O)c(C(=O)O)cn4C3CC3)CC2)c(C)c1C | 0.63 | 236 µM (≈ 128 µg/mL) | 0.33 | ≥ 473 µM | ≥ 473 µM | 0.33 | ≥ 473 µM
13 | O=C(O)c1cn(C2CC2)c2cc(N3CCN(S(=O)(=O)c4cccc5ccccc45)CC3)c(F)cc2c1=O | 3.32 | 0.479 µM (≈ 0.25 µg/mL) | 2.72 | 1.92 µM (≈ 1 µg/mL) | 61.3 µM (≈ 32 µg/mL) | 0.91 | 123 µM (≈ 64.2 µg/mL)
14 | CCn1cc(C(=O)O)c(=O)c2cc(F)c(N3CCN(S(=O)(=O)c4ccc(OC)c(OC)c4)CC3)cc21 | 3.02 | 0.962 µM (≈ 0.5 µg/mL) | 3.02 | 0.962 µM (≈ 0.5 µg/mL) | ≤ 0.481 µM | 2.14 | 3.85 µM (≈ 2 µg/mL)

Second part, the molecule after the results:

Row | log(1/MIC), MIC in mM [1] | MIC [1] | log(1/MIC), MIC in mM [2] | MIC [2] | MIC [3] | log(1/MIC), MIC in mM [4] | MIC [4] | Structure (SMILES)
15 | 3.35 | 0.444 µM (≈ 0.25 µg/mL) | 2.75 | 1.78 µM (≈ 1 µg/mL) | ≥ 455 µM | 0.34 | ≥ 455 µM | CCn1cc(C(=O)O)c(=O)c2cc(F)c(N3CCN(S(=O)(=O)c4c(Cl)cc(Cl)cc4Cl)CC3)cc21
16 | 3.33 | 0.473 µM (≈ 0.25 µg/mL) | 3.33 | ≤ 0.473 µM | ≤ 0.473 µM | 2.86 | 1.39 µM (≈ 0.734 µg/mL) | CCn1cc(C(=O)O)c(=O)c2cc(F)c(N3CCN(S(=O)(=O)c4ccc(Cl)cc4Cl)CC3)cc21
17 | 2.09 | 7.98 µM (≈ 4 µg/mL) | 2.09 | 7.98 µM (≈ 4 µg/mL) | 32 µM (≈ 16.1 µg/mL) | 1.19 | 64 µM (≈ 32.1 µg/mL) | CCn1cc(C(=O)O)c(=O)c2cc(F)c(N3CCN(S(=O)(=O)c4c(C)cc(C)cc4C)CC3)cc21
18 | 2.39 | 4.04 µM (≈ 2 µg/mL) | 2.09 | 8.07 µM (≈ 4 µg/mL) | 8.07 µM (≈ 4 µg/mL) | 0.89 | 129 µM (≈ 63.9 µg/mL) | CCn1cc(C(=O)O)c(=O)c2cc(F)c(N3CCN(S(=O)(=O)c4ccc(F)cc4F)CC3)cc21
19 | 0.97 | 107 µM (≈ 64 µg/mL) | 0.67 | 214 µM (≈ 128 µg/mL) | 3.35 µM (≈ 2 µg/mL) | 0.37 | ≥ 428 µM | CC(C)c1cc(C(C)C)c(S(=O)(=O)N2CCN(c3cc4c(cc3F)c(=O)c(C(=O)O)cn4C3CC3)CC2)c(C(C)C)c1
20 | 3.33 | ≤ 0.473 µM | 3.33 | ≤ 0.473 µM | ≤ 0.473 µM | 2.72 | 1.89 µM (≈ 0.999 µg/mL) | CCn1cc(C(=O)O)c(=O)c2cc(F)c(N3CCN(S(=O)(=O)c4ccc(Cl)c(Cl)c4)CC3)cc21
21 | 3.32 | 0.481 µM (≈ 0.25 µg/mL) | 3.32 | 0.481 µM (≈ 0.25 µg/mL) | ≤ 0.481 µM | 2.14 | 3.85 µM (≈ 2 µg/mL) | CCn1cc(C(=O)O)c(=O)c2cc(F)c(N3CCN(S(=O)(=O)c4ccc(OC)cc4OC)CC3)cc21
22 | 0.62 | 242 µM (≈ 128 µg/mL) | 0.62 | 242 µM (≈ 128 µg/mL) | 242 µM (≈ 128 µg/mL) | 0.62 | 242 µM (≈ 128 µg/mL) | CCn1cc(C(=O)O)c(=O)c2cc(F)c(N3CCN(S(=O)(=O)c4c(C)c(C)c(C)c(C)c4C)CC3)cc21
23 | 1.26 | 55 µM (≈ 32.2 µg/mL) | 1.26 | 55 µM (≈ 32.2 µg/mL) | 55 µM (≈ 32.2 µg/mL) | 0.96 | 109 µM (≈ 63.8 µg/mL) | CCn1cc(C(=O)O)c(=O)c2cc(F)c(N3CCN(S(=O)(=O)c4c(C(C)C)cc(C(C)C)cc4C(C)C)CC3)cc21
